Compound activity: PubChem, The Scripps Research Institute Molecular Screening Center
5-HT1A blocker = 5-HT1a (human) receptor antagonism; 62,000 compounds, 0.68% hits; AID 612; P08908; inhibition, % at 10 µM; CHO 5-HT1a Ga15 NFAT-bla reporter, antagonist mode;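 active = inhibition above the mean of all tested compounds plus 3 SD, cut at about 43% in these data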;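 also: receptor stimulated by 5-CT agonist at 100 nM near EC80; beta-lactamase reporter measured by ratiometric fluorescence of a cleavable substrate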
HTR1A agonist = 5-HT1a (human) receptor agonism; P08908; 65,000 compounds, 0.56% hits; activation, % at 10 µM; CHO 5-HT1a Ga15 NFAT-bla reporter, FRET ratio; 0% basal, 100% maximal reference agonist;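 active = activation above the screen-wide mean activation plus 3 SD, cut at about 19% in these data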
S1P1 ag pot = activates or potentiates agonism at human S1P1 receptor. 56,000 compounds, 0.57% hits. P21453. activation, % at 9.5 µM. S1P1 CRE-bla cells, forskolin, beta-lactamase FRET, potentiator mode; S1P1 agonist co-added at EC20, 2 nM; 100% = saturating reference agonist, 0% = basal;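 active = activation above a cutoff set at the mean activation of all tested compounds plus 3 SD, cut at about 54% in these data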;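 also: forskolin at 4 µM as EC80 and the EC20 agonist is SEW2871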
Target sequence (P21453 whole entry, looked up): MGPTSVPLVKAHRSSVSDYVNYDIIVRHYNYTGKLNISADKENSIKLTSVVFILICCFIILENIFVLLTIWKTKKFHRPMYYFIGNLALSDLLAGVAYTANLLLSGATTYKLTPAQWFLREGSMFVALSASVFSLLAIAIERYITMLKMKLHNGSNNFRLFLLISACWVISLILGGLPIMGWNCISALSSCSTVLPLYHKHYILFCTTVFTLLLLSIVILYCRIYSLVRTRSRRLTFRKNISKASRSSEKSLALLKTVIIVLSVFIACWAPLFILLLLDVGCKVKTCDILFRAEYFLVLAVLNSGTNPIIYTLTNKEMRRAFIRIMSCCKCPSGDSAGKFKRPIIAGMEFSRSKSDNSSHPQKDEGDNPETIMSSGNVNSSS
5HT1E antag = blocks the human 5-HT1E serotonin receptor | CHO 5-HT1E Ga15 NFAT-bla reporter, FRET, antagonist | 65,000 compounds, 0.99% hits | inhibition, % at 6 µM | AID 571;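 active = inhibition above a set limit, the mean inhibition across every tested compound plus 3 SD, cut at about 29% in these data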;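 also: signal is the 460 over 535 nm emission ratio of beta-lactamase substrate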
S1P3 ag = activates the human S1P3 receptor; Q99500; S1P3 NFAT-BLA reporter cells, agonism, FRET ratio; relative to 1 µM S1P, basal subtracted; activation, % at 4.5 µM; 60,000 compounds, 0.1% hits; AID 373;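 active = activation above the screen-wide mean plus 3 SD, cut at about 4.5% in these data, passing the limit was not always enough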
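Assay system: stable CHO line with human S1P3, Gα16, NFAT-BLA reporter; Detection: FRET β-lactamase substrate fluorescence, excitation 405 nm, 460/535 nm emission ratio, background-subtracted; Read-out: percent activation versus median 1 µM S1P response, basal-subtracted, per plate; Incubation: cells plated overnight, compound 4 h 37 °C, substrate 2 h RT.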
5HT1E ag = agonists of human 5-HT1E serotonin receptor. 65,000 compounds, 0.69% hits. CHO 5-HT1E Ga15 NFAT-bla reporter, FRET; 0% DMSO wells, 100% control agonist wells. AID 574. activation, % at 6 µM. P28566;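 active = activation above a set limit, the screen-wide mean activation plus 3 SD, cut at about 8.5% in these data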
Of the large screens only hits and unclear results are named; the others gave an inactive call. Rows were chosen to be rich in hits. Some 3% of all compounds tested hit in one or more screens of this group.

O=C(NC1CCCCCCC1)c1ccc(CNc2c(N3CCOCC3)c(=O)c2=O)cc1	none
COc1cccc(C(=O)Nc2ccc3nc(N4CCN(c5ncccn5)CC4)cc(C)c3c2)c1OC	5HT1E antag 30 (no result: S1P1 ag pot, S1P3 ag)
Cc1cc(C(C)(C)C)cc(C)c1CC1=NCCN1	HTR1A agonist 43.4, 5HT1E ag 89.1 (no result: 5-HT1A blocker)
CC1(C)CC(=O)C(C=Nc2ccc3c(c2)OCO3)=C(O)C1	5HT1E antag 31.0
O=C(CN1CCC(NC(=O)c2ccccc2)CC1)NCc1ccccc1F	none
COCCOC(=O)c1[nH]c2c(c1C)C(=O)CC(c1ccco1)C2 (configuration not stated)	5HT1E antag 34.7
COc1cccc(C(=O)Nc2cc(C)c3c(=O)oc4ccccc4c3n2)c1	HTR1A agonist 24.7
CS(=O)(=O)N(CCC(=O)O)Cc1ccccc1	none
O=C(Cn1cccc1)NCc1cccs1	none
Cc1ccc(C2C3CN(C(C)C)CC=C3C(C#N)=C(N)C2(C#N)C#N)cc1 (configuration not stated)	HTR1A agonist 32 (no result: 5-HT1A blocker)
COc1ccc(C2=NOC(C(=O)NCc3ccc(F)cc3)C2)cc1 (configuration not stated)	5HT1E antag 56
COc1ccc(C2=Nn3c(nnc3-c3cccnc3)SC2)cc1OC	5HT1E antag 34 (no result: 5-HT1A blocker)
Nc1cc(C(=O)O)ccc1Nc1ccc(F)c(F)c1	5HT1E ag 33
Cc1cccc(-n2ncc3c(N(C)C4CCCCC4)ncnc32)c1	S1P1 ag pot 53.3
CC(=O)Nc1ccc2nc(-c3cccnc3)[nH]c2c1	5HT1E ag 16.6 (no result: S1P1 ag pot, S1P3 ag)
CCN(CC)C(=O)CN(C#N)c1nc(NC(C)C)nc(NC(C)C)n1	none (no result: 5-HT1A blocker)
O=C(CSc1nc2ccccc2s1)Nc1ncccn1	none
COc1cccc2c1OC1(C)CC2NC(=O)N1c1cccc(C(=O)Nc2ccc3c(c2)OCCO3)c1 (configuration not stated)	none (no result: S1P1 ag pot, S1P3 ag)
CN(C)CCCN1c2ccccc2CCc2ccc(Cl)cc21	5HT1E ag 10.3 (no result: 5-HT1A blocker)
COc1ccc(N2C(=O)C3CCCN3C2c2cccc(Br)c2)cc1 (configuration not stated)	none
COc1ccc(N2CCN(C(c3ccccc3)c3sc4nc(C)nn4c3O)CC2)cc1 (configuration not stated)	none
COc1ccc(Cl)cc1NC(=O)CSc1nnc(Cn2c(=O)sc3ccccc32)n1C	none
c1ccc(-c2cc3c(ccc4nonc43)nn2)cc1	none
CCOC(=O)c1c(NC(=O)CSc2n[nH]c(-c3ccco3)n2)sc(C)c1C	5HT1E antag 43.6
CCC(C)(C(=O)NC1CCCC1)N(Cc1ccco1)C(=O)c1ccc2c(c1)OCO2 (configuration not stated)	5-HT1A blocker 49
CCn1c(Cc2ccccc2)nnc1SCC(=O)Nc1ccc(N2CCOCC2)c(Cl)c1	none (no result: S1P1 ag pot)
COc1ccc(Cl)cc1NC(=O)CSc1nnc(-c2ccncc2)n1CC1CCCO1 (configuration not stated)	none
CC(=O)NCc1ccc(-c2csc(N)n2)s1	5HT1E ag 14
N=c1n(Cc2ccccc2)c2ccccc2n1CC(O)COc1ccccc1 (configuration not stated)	HTR1A agonist 20
COc1ccc(C(=O)N2c3cc4c(cc3C(C)=CC2(C)C)OCO4)cc1	5-HT1A blocker 54
O=C(CCc1nc(-c2ccccc2F)no1)NCCc1ccccc1Cl	5HT1E ag 14.7
N=c1c(C(=O)NC2CCCC2)cc2c(=O)n3ccccc3nc2n1CCN1CCOCC1	5HT1E ag 17.8 (no result: S1P1 ag pot, S1P3 ag)
Oc1ccc(-c2nnc(SCC3CCCCC3)o2)cc1	S1P1 ag pot 113.0
O=C(Nc1c(F)cc(F)cc1Br)c1cc(-c2ccc(O)cc2)on1	S1P1 ag pot 99
O=C(OCCN1C(=O)c2ccccc2C1=O)C1CCN(S(=O)(=O)c2cccs2)CC1	none (no result: S1P1 ag pot, S1P3 ag)
CCC1CCCCN1c1nc2c(c(=O)n(C)c(=O)n2C)n1CCSc1nc2ccccc2o1 (configuration not stated)	none
CC(C)CC(=O)N1CCN(Cc2cccc(F)c2)CC1	none
CN(CCNC(=O)C1CC(=O)N(c2ccc(F)c(Cl)c2)C1)Cc1ccccc1 (configuration not stated)	none
CN=c1oc2ccc(Cl)cc2cc1C(N)=O	5HT1E ag 9.8
Clc1ccc(C(c2nnnn2C2CCCC2)N2CCSCC2)cc1 (configuration not stated)	5-HT1A blocker 50
Cc1sc2ncn(CC(=O)OC(C)C(=O)NC(C)(C)C)c(=O)c2c1C (configuration not stated)	HTR1A agonist 98 (no result: S1P1 ag pot, S1P3 ag)
CCC(C)(C(=O)NC1CCCC1)N(Cc1ccco1)C(=O)c1ccccn1 (configuration not stated)	none
Cc1cccc(NC(=O)Nc2cccc(C#N)c2)n1	none
O=C(NCCOc1nc(N2CCCCC2)nc(N2CCOCC2)n1)Nc1ccccc1	none (no result: S1P1 ag pot)
CSCC[C@H](NC(=O)NCc1ccccc1F)C(=O)O	none
COC(=O)Nc1nc2ccc(C(=O)c3ccccc3)cc2[nH]1	5HT1E antag 74.6 (no result: 5-HT1A blocker)
Cc1cc(=O)oc2cc3c(cc12)OCCN3	HTR1A agonist 25, 5HT1E ag 12
CCN(CC)c1nc(Nc2ccccc2)nc(Oc2ccc(=O)[nH]n2)n1	none
COc1ccc2[nH]c(O)c(NC(C)=O)c2c1	5HT1E ag 12.7
O=C(Cn1cc2c(n1)CCCCC2)NC1CCN(Cc2ccccc2)CC1	HTR1A agonist 28.5
COc1ccc(OC)c(S(=O)(=O)N2CCCc3ccccc32)c1	none
O=C(CSc1n[nH]c(-c2ccco2)n1)N1c2ccccc2Sc2ccccc21	5HT1E antag 37.4
CCCSc1ccc2nc(NC(=O)OC)[nH]c2c1	5HT1E antag 41.5 (no result: 5-HT1A blocker)
COc1cccc(N2CCN(C(=O)c3ccc(=O)oc3)CC2C)c1 (configuration not stated)	5HT1E ag 11.5 (no result: 5-HT1A blocker)
CC1(C)Cc2c(c(N3CCOCC3)nc3sc(-c4ccc(C(=O)O)o4)c(N)c23)CO1	none
COc1ccc(COC(=O)C2=C(C)NC(=O)NC2c2ccc(O)c(OC)c2)cc1 (configuration not stated)	none
C1CCC(c2nn3c(-c4n[nH]c5c4CCC5)nnc3s2)CC1	none
Cc1ccc2c(c1)[nH]c1c(N3CCN(Cc4ccccc4)CC3)ncnc12	S1P1 ag pot 132.8
